From article PMC7668563 (International journal of molecular biology (Edmond, Okla.), 2020)
Read-outs that look alike come from different tables or passages of the source.

Experiments:
[1] = tested on: human breast adenocarcinoma cell line, MCF-7; assay: MTT cell viability assay on MCF-7, 72 h exposure; format: cell-based; settings: for IC50 (±SD), MCF-7: MCF-7, 72 h of exposure
Procedure, shortened: (§1)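 HT-29 was grown in McCoy's 5A with 10% FBS. MCF-7 was grown in MEM with 10% FBS and 0.01 mg/mL insulin. Both were kept at 37°C, 5% CO2, trypsinized at 70–80% confluency and seeded at 1.5×10^4 cells/well for 24 h. Cells were then exposed for 72 h to test compound in 5% DMSO/95% medium, with DMSO-medium controls. MTT was added as a 2.67 mg/mL solution for 2 h. Formazan was dissolved in 10% Triton X-100/isopropanol and read at A570 minus A620. IC50 came from a sigmoidal fit of viability vs log concentration, eight replicas, triplicate, ±SD.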

[2] = tested on: human colorectal adenocarcinoma cell line, HT-29; assay: MTT cell viability assay on HT-29, 72 h exposure; format: cell-based; settings: read-out: IC50 (±SD), HT-29, HT-29, 72 h of exposure
Procedure, shortened: as §1

[3] = target: T1, apo-human transferrin (apo-hTf) (Homo sapiens, UniProt P02787); assay: UV-Vis absorbance titration of apo-hTf; format: binding; settings: for Ka at 280 nm: absorbance at 280 nm; for Association constants, Ka, 280 nm: absorbance of apo-hTf at 280 nm
T1 sequence (P02787 20-698): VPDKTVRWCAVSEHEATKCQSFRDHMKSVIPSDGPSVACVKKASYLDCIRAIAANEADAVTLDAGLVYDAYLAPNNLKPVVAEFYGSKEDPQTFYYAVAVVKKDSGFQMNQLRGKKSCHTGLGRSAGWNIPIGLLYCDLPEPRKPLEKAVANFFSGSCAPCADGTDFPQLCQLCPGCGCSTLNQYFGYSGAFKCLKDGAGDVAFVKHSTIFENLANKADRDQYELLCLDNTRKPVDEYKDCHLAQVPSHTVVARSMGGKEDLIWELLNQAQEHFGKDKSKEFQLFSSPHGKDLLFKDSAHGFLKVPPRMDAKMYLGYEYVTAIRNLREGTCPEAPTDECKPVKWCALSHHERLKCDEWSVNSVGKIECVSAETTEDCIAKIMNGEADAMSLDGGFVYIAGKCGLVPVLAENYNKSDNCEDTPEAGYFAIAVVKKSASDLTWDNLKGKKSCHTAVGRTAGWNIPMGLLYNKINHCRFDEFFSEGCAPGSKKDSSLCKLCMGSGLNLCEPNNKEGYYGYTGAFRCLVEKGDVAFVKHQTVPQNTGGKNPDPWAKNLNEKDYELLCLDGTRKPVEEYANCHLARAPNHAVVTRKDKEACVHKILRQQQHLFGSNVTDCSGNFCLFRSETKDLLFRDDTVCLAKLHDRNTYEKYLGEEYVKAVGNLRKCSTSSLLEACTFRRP

[4] = target: T1, apo-human transferrin (apo-hTf); assay: Fluorescence quenching of apo-hTf; format: binding; settings: for biomolecular quenching rate constant kq: kq=Ksv/τ0; for Stern-Volmer quenching constant Ksv / number of binding sites n: pH 7.4; for quenching association constant Ka: pH 7.4, modified Stern-Volmer
Procedure, shortened: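 Intrinsic fluorescence of apo-hTf in Tris-HCl pH 7.4 was titrated with test compound (Tris-HCl/2% DMSO). Conditions: excitation 280 nm, emission 290–500 nm, slits 10/5 nm, 1.0 cm quartz cell, at 296, 303, 310 and 317 K, triplicate titrations. Intensities were corrected for inner filter effect using absorbances at excitation and emission wavelengths. Ksv came from Stern-Volmer plots of F0/F vs [Q]; kq = Ksv/τ0 (τ0 ~1.0×10−8); Ka and n came from the modified Stern-Volmer equation.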

[5] = target: T1, apo-human transferrin (apo-hTf); assay: Thermodynamic parameters of apo-hTf complex formation; format: binding; settings: for ∆H° / ∆S°: pH 7.4, from Ksv at 296-317 K
Procedure, shortened: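 Ksv values were obtained from apo-hTf fluorescence quenching at pH 7.4 at 296, 303, 310 and 317 K. ΔH°, ΔS° and ΔG° were derived from linear regression of ln(Ksv) vs 1/T (Van't Hoff equation).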

[6] = target: T1, apo-human transferrin (apo-hTf); assay: Fluorescence resonance energy transfer; format: binding; settings: for Förster critical energy transfer distance R0 / binding distance r (donor-acceptor): k^2=2/3, n=1.336, ØD=0.118; for efficiency of energy transfer E: room temperature, 1.0×10^−5 mol L^−1 each
Procedure, shortened: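 Emission spectrum of 1.0×10−5 mol L−1 apo-hTf and absorption spectrum of 1.0×10−5 mol L−1 test compound were recorded in 20 mM Tris-HCl pH 7.4 at room temperature, 260–450 nm, and their spectral overlap determined. E was calculated from apo-hTf fluorescence without and with equimolar test compound. R0 and donor–acceptor distance r came from Förster equations.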

[7] = target: T1, apo-human transferrin (apo-hTf); assay: Far-UV circular dichroism titration of apo-hTf, secondary structure content
Procedure, shortened: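 Apo-hTf (4.0×10−7 mol L−1) in 2 mM Tris-HCl pH 7.4 was titrated with a 1.0×10−3 mol L−1 stock of test compound in Tris-HCl/2% DMSO, to final 0–2.4×10−6 mol L−1. Far-UV CD was recorded from 190–250 nm under nitrogen in a 1.0 cm cell: six scans at 100 nm/min. Baseline was buffer ± DMSO at room temperature. α-Helix was derived from MRE at 208 nm; β-sheet and random coil by the CD-RRG method.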

[8] = target: T1, apo-human transferrin (apo-hTf); settings: cited from earlier work; for Ka: Cp2VCl2 bound to apo-hTf
[9] = apo-hTf:Cp2VCl2 complex, ref Zhang et al. 64

[Cl-].[Cl-].[V+4].c1cc[cH-]c1.c1cc[cH-]c1 [Cp2VCl2]
IC50 ([1]; read-out: IC50 (±SD), MCF-7, MCF-7, 72 h of exposure): 50 µM
IC50 [2]: 33 µM
Ka at 280 nm [3]: 3240 M⁻¹
Ka at 361 nm ([3]; absorbance at 361 nm): 2670 M⁻¹
Association constants, Ka, 280 nm ([3]; pH 7.4): 3.24 10^3 M^−1
Association constants, Ka, 361 nm ([3]; absorbance of apo-hTf at 361 nm, pH 7.4): 2.67 10^3 M^−1
biomolecular quenching rate constant kq ([4]; 296 K): 3.564e+12 M⁻¹ s⁻¹
Stern-Volmer quenching constant Ksv ([4]; 296 K): 35640 M⁻¹
number of binding sites n ([4]; 296 K): 1.23
quenching association constant Ka ([4]; 296 K): 444400 M⁻¹
biomolecular quenching rate constant kq ([4]; 303 K): 4.085e+12 M⁻¹ s⁻¹
Stern-Volmer quenching constant Ksv ([4]; 303 K): 40850 M⁻¹
number of binding sites n ([4]; 303 K): 1.2
quenching association constant Ka ([4]; 303 K): 337500 M⁻¹
biomolecular quenching rate constant kq ([4]; 310 K): 4.26e+12 M⁻¹ s⁻¹
Stern-Volmer quenching constant Ksv ([4]; 310 K): 42600 M⁻¹
number of binding sites n ([4]; 310 K): 1.16
quenching association constant Ka ([4]; 310 K): 240500 M⁻¹
biomolecular quenching rate constant kq ([4]; 317 K): 4.936e+12 M⁻¹ s⁻¹
Stern-Volmer quenching constant Ksv ([4]; 317 K): 49360 M⁻¹
number of binding sites n ([4]; 317 K): 1.11
quenching association constant Ka ([4]; 317 K): 159800 M⁻¹
∆G° ([5]; 296 K): -6.169 kcal/mol
∆G° ([5]; 303 K): -6.379 kcal/mol
∆G° ([5]; 310 K): -6.587 kcal/mol
∆G° ([5]; 317 K): -6.797 kcal/mol
∆H° [5]: 2.713 kcal/mol
∆S° [5]: 125.52 J/mol K
Förster critical energy transfer distance R0 [6]: 1.78 nm
binding distance r (donor-acceptor) [6]: 2.08 nm
efficiency of energy transfer E [6]: 0.281
other secondary structure content of apo-hTf ([7]; compound concentration 0.4 (M)): 20%
random coil content of apo-hTf ([7]; compound concentration 0.4 (M)): 33.7%
α-helix content of apo-hTf ([7]; compound concentration 0.4 (M)): 28.4%
β-sheet content of apo-hTf ([7]; compound concentration 0.4 (M)): 17.9%
other secondary structure content of apo-hTf ([7]; compound concentration 0.8 (M)): 20.1%
random coil content of apo-hTf ([7]; compound concentration 0.8 (M)): 33.9%
α-helix content of apo-hTf ([7]; compound concentration 0.8 (M)): 27.9%
β-sheet content of apo-hTf ([7]; compound concentration 0.8 (M)): 18.1%
other secondary structure content of apo-hTf ([7]; compound concentration 1.2 (M)): 20.4%
random coil content of apo-hTf ([7]; compound concentration 1.2 (M)): 34.1%
α-helix content of apo-hTf ([7]; compound concentration 1.2 (M)): 27.2%
β-sheet content of apo-hTf ([7]; compound concentration 1.2 (M)): 18.3%
other secondary structure content of apo-hTf ([7]; compound concentration 1.6 (M)): 20.7%
random coil content of apo-hTf ([7]; compound concentration 1.6 (M)): 34.3%
α-helix content of apo-hTf ([7]; compound concentration 1.6 (M)): 26.5%
β-sheet content of apo-hTf ([7]; compound concentration 1.6 (M)): 18.5%
other secondary structure content of apo-hTf ([7]; compound concentration 2 (M)): 20.8%
random coil content of apo-hTf ([7]; compound concentration 2 (M)): 34.5%
α-helix content of apo-hTf ([7]; compound concentration 2 (M)): 25.8%
β-sheet content of apo-hTf ([7]; compound concentration 2 (M)): 18.9%
other secondary structure content of apo-hTf ([7]; compound concentration 2.4 (M)): 21.1%
random coil content of apo-hTf ([7]; compound concentration 2.4 (M)): 34.6%
α-helix content of apo-hTf ([7]; compound concentration 2.4 (M)): 25.1%
β-sheet content of apo-hTf ([7]; compound concentration 2.4 (M)): 19.2%
Ka ([8]; ref Du et al. 63): 137000 M⁻¹
Ka ([8]; ref Zhang et al. 64): 32800 M⁻¹
Ksv [8, 9]: 30400 M⁻¹
kq [8, 9]: 3.04e+12 M⁻¹ s⁻¹

[Cl-].[Cl-].[Hf+4].c1cc[cH-]c1.c1cc[cH-]c1 [Cp2HfCl2]
IC50 (±SD), MCF-7 [1]: proliferative activity
IC50 (±SD), MCF-7 ([1]; listed as Cp^2HfCl^2): Proliferative
IC50 [2]: 564 µM
Ka at 280 nm [3]: 2110 M⁻¹
Association constants, Ka, 280 nm ([3]; pH 7.4): 2.11 10^3 M^−1
biomolecular quenching rate constant kq ([4]; 296 K): 1.97e+11 M⁻¹ s⁻¹
Stern-Volmer quenching constant Ksv ([4]; 296 K): 1970 M⁻¹
number of binding sites n ([4]; 296 K): 1.15
quenching association constant Ka ([4]; 296 K): 8900 M⁻¹
biomolecular quenching rate constant kq ([4]; 303 K): 1.57e+11 M⁻¹ s⁻¹
Stern-Volmer quenching constant Ksv ([4]; 303 K): 1570 M⁻¹
number of binding sites n ([4]; 303 K): 1.17
quenching association constant Ka ([4]; 303 K): 8100 M⁻¹
biomolecular quenching rate constant kq ([4]; 310 K): 1.36e+11 M⁻¹ s⁻¹
Stern-Volmer quenching constant Ksv ([4]; 310 K): 1360 M⁻¹
number of binding sites n ([4]; 310 K): 1.18
quenching association constant Ka ([4]; 310 K): 7500 M⁻¹
biomolecular quenching rate constant kq ([4]; 317 K): 1.24e+11 M⁻¹ s⁻¹
Stern-Volmer quenching constant Ksv ([4]; 317 K): 1240 M⁻¹
number of binding sites n ([4]; 317 K): 1.19
quenching association constant Ka ([4]; 317 K): 7000 M⁻¹
∆G° ([5]; 296 K): -4.443 kcal/mol
∆G° ([5]; 303 K): -4.45 kcal/mol
∆G° ([5]; 310 K): -4.46 kcal/mol
∆G° ([5]; 317 K): -4.469 kcal/mol
∆H° [5]: -4.08 kcal/mol
∆S° [5]: 5.13 J/mol K
Förster critical energy transfer distance R0 [6]: 6.91 nm
binding distance r (donor-acceptor) [6]: 9.47 nm
efficiency of energy transfer E [6]: 0.131
other secondary structure content of apo-hTf ([7]; compound concentration 0.4 (M)): 19.1%
random coil content of apo-hTf ([7]; compound concentration 0.4 (M)): 33.7%
α-helix content of apo-hTf ([7]; compound concentration 0.4 (M)): 29.7%
β-sheet content of apo-hTf ([7]; compound concentration 0.4 (M)): 17.5%
other secondary structure content of apo-hTf ([7]; compound concentration 0.8 (M)): 19.1%
random coil content of apo-hTf ([7]; compound concentration 0.8 (M)): 33.8%
α-helix content of apo-hTf ([7]; compound concentration 0.8 (M)): 29.5%
β-sheet content of apo-hTf ([7]; compound concentration 0.8 (M)): 17.6%
other secondary structure content of apo-hTf ([7]; compound concentration 1.2 (M)): 19.2%
random coil content of apo-hTf ([7]; compound concentration 1.2 (M)): 33.8%
α-helix content of apo-hTf ([7]; compound concentration 1.2 (M)): 29.3%
β-sheet content of apo-hTf ([7]; compound concentration 1.2 (M)): 17.7%
other secondary structure content of apo-hTf ([7]; compound concentration 1.6 (M)): 19.1%
random coil content of apo-hTf ([7]; compound concentration 1.6 (M)): 34%
α-helix content of apo-hTf ([7]; compound concentration 1.6 (M)): 29.1%
β-sheet content of apo-hTf ([7]; compound concentration 1.6 (M)): 17.8%
other secondary structure content of apo-hTf ([7]; compound concentration 2 (M)): 19.1%
random coil content of apo-hTf ([7]; compound concentration 2 (M)): 34%
α-helix content of apo-hTf ([7]; compound concentration 2 (M)): 29%
β-sheet content of apo-hTf ([7]; compound concentration 2 (M)): 17.9%
other secondary structure content of apo-hTf ([7]; compound concentration 2.4 (M)): 19.2%
random coil content of apo-hTf ([7]; compound concentration 2.4 (M)): 34.1%
α-helix content of apo-hTf ([7]; compound concentration 2.4 (M)): 28.7%
β-sheet content of apo-hTf ([7]; compound concentration 2.4 (M)): 18%
